Measurements from ChEMBL document CHEMBL4680371, “Design and Structure-Activity Relationship of a Potent Furin Inhibitor Derived from Influenza Hemagglutinin” (ACS Med Chem Lett, 2021).
Where a SMILES comes first, the peptide text is derived from it. [ ]: non-standard residue; d: D form. Abu = CC[C@H](N)C(=O)O; Aib = CC(C)(N)C(=O)O

The compounds below were run against Furin (Homo sapiens, UniProt P09958) (assay: Inhibition of recombinant soluble human furin using pyroGlu-Arg-Thr-Lys-Arg-methyl-coumaryl-7-amide as substrate measured after 1 hr).
Method in brief: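 Soluble human recombinant furin was tested in a competitive kinetic assay. Ki is reported as the mean ± SD of at least two independent experiments.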

Chain of Furin (P09958 whole entry): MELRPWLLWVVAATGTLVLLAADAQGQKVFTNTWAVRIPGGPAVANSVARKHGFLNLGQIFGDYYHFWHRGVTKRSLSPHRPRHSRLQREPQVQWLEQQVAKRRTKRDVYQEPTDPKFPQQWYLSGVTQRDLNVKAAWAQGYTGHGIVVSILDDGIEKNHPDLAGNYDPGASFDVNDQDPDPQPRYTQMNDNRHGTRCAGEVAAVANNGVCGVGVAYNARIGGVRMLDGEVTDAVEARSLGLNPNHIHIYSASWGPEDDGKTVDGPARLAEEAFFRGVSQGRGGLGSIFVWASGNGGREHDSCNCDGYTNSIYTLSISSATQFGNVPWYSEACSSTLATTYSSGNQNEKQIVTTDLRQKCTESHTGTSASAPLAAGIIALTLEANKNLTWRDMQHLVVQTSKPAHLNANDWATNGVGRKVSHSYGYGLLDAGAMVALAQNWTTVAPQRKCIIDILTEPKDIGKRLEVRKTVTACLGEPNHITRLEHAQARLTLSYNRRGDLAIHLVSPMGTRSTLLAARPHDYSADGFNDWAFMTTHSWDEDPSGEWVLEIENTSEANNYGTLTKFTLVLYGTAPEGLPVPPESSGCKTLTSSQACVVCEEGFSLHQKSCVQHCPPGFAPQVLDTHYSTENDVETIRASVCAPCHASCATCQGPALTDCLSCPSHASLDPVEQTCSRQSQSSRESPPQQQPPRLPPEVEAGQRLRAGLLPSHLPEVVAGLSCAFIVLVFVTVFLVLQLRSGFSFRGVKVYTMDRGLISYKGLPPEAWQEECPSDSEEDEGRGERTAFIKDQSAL

Q: `CC[C@H](C)[C@H](NC(C)=O)C(=O)N[C@@H](C)C(=O)N[C@@H](CCCNC(=N)N)C(=O)N[C@@H](CCCNC(=N)N)C(=O)N[C@@H](CCCNC(=N)N)C(=O)N[C@@H](CCCCN)C(=O)N[C@@H](CCCCN)C(=O)N[C@@H](CCCNC(=N)N)C(=O)N[C@H](C(N)=O)[C@@H](C)O` was tested. Which Ki did it give?
A: 11 nM

Q: Which Ki does the source give for `CC(=O)N[C@@H](CCCNC(=N)N)C(=O)N[C@@H](C)C(=O)N[C@@H](CCC(=O)O)C(=O)N[C@@H](CCCNC(=N)N)C(=O)N[C@@H](CCCNC(=N)N)C(=O)N[C@@H](CCCCN)C(=O)N[C@@H](CCCCN)C(=O)N[C@@H](CCCNC(=N)N)C(=O)N[C@H](C(N)=O)[C@@H](C)O` here?
A: 140 nM

Q: Which Ki does the source give for `CC(=O)N[C@@H](C)C(=O)N[C@H](C(=O)N[C@@H](CCCNC(=N)N)C(=O)N[C@@H](CCCNC(=N)N)C(=O)N[C@@H](CCCNC(=N)N)C(=O)N[C@@H](CCCCN)C(=O)N[C@@H](CCCCN)C(=O)N[C@@H](CCCNC(=N)N)C(=O)N[C@H](C(N)=O)[C@@H](C)O)C(C)C` (Ac-AVRRRKKRT-NH2) here?
A: 10 nM

Q: How did the Ki turn out when `CC(=O)N[C@@H](CCCNC(=N)N)C(=O)N[C@H](C(=O)N[C@@H](CCCNC(=N)N)C(=O)N[C@@H](CCCNC(=N)N)C(=O)N[C@@H](CCCNC(=N)N)C(=O)N[C@@H](CCCCN)C(=O)N[C@@H](CCCCN)C(=O)N[C@@H](CCCNC(=N)N)C(=O)N[C@H](C(N)=O)[C@@H](C)O)[C@@H](C)O` was run?
A: 16 nM

Q: Which Ki does the source give for `CC(=O)N[C@@H](CCCNC(=N)N)C(=O)N[C@@H](C)C(=O)N[C@@H](CCCNC(=N)N)C(=O)N[C@@H](CC(=O)O)C(=O)N[C@@H](CCCNC(=N)N)C(=O)N[C@@H](CCCCN)C(=O)N[C@@H](CCCCN)C(=O)N[C@@H](CCCNC(=N)N)C(=O)N[C@H](C(N)=O)[C@@H](C)O` here?
A: 130 nM

Q: Which Ki does the source give for `CC(=O)N[C@@H](CO)C(=O)N[C@@H](C)C(=O)N[C@@H](CCCNC(=N)N)C(=O)N[C@@H](CCCNC(=N)N)C(=O)N[C@@H](CCCNC(=N)N)C(=O)N[C@@H](CCCCN)C(=O)N[C@@H](CCCCN)C(=O)N[C@@H](CCCNC(=N)N)C(=O)N[C@H](C(N)=O)[C@@H](C)O` here?
A: 11 nM

Q: `CC(=O)N[C@@H](CCCNC(=N)N)C(=O)N[C@@H](C)C(=O)N[C@@H](CCCNC(=N)N)C(=O)N[C@@H](CCC(N)=O)C(=O)N[C@@H](CCCNC(=N)N)C(=O)N[C@@H](CCCCN)C(=O)N[C@@H](CCCCN)C(=O)N[C@@H](CCCNC(=N)N)C(=O)N[C@H](C(N)=O)[C@@H](C)O` was tested. Which Ki did it give?
A: 19 nM

Q: `CC(=O)N[C@@H](CCCNC(=N)N)C(=O)N[C@H](C(=O)N[C@@H](CCCNC(=N)N)C(=O)N[C@@H](CCCNC(=N)N)C(=O)N[C@@H](CCCNC(=N)N)C(=O)N[C@@H](CCCCN)C(=O)N[C@@H](CCCCN)C(=O)N[C@@H](CCCNC(=N)N)C(=O)N[C@H](C(N)=O)[C@@H](C)O)C(C)C` was tested. Which Ki did it give?
A: 16 nM

Q: Which Ki does the source give for `CC(=O)N[C@@H](CCCNC(=N)N)C(=O)N[C@@H](CO)C(=O)N[C@@H](CCCNC(=N)N)C(=O)N[C@@H](CCCNC(=N)N)C(=O)N[C@@H](CCCNC(=N)N)C(=O)N[C@@H](CCCCN)C(=O)N[C@@H](CCCCN)C(=O)N[C@@H](CCCNC(=N)N)C(=O)N[C@H](C(N)=O)[C@@H](C)O` here?
A: 15 nM

Q: Which Ki does the source give for `CC(=O)N[C@H](CO)C(=O)N[C@@H](C)C(=O)N[C@@H](CCCNC(=N)N)C(=O)N[C@@H](CCCNC(=N)N)C(=O)N[C@@H](CCCNC(=N)N)C(=O)N[C@@H](CCCCN)C(=O)N[C@@H](CCCCN)C(=O)N[C@@H](CCCNC(=N)N)C(=O)N[C@H](C(N)=O)[C@@H](C)O` here?
A: 11 nM

Q: Which Ki does the source give for `CC(=O)N[C@@H](CCCNC(=N)N)C(=O)N[C@@H](C)C(=O)N[C@@H](CCCNC(=N)N)C(=O)N[C@@H](Cc1c[nH]c2ccccc12)C(=O)N[C@@H](CCCNC(=N)N)C(=O)N[C@@H](CCCCN)C(=O)N[C@@H](CCCCN)C(=O)N[C@@H](CCCNC(=N)N)C(=O)N[C@H](C(N)=O)[C@@H](C)O` here?
A: 47 nM

Q: Which Ki does the source give for `CC(=O)N[C@@H](CCCNC(=N)N)C(=O)N[C@@H](C)C(=O)N[C@@H](CCCNC(=N)N)C(=O)N[C@@H](CC(C)C)C(=O)N[C@@H](CCCNC(=N)N)C(=O)N[C@@H](CCCCN)C(=O)N[C@@H](CCCCN)C(=O)N[C@@H](CCCNC(=N)N)C(=O)N[C@H](C(N)=O)[C@@H](C)O` here?
A: 11 nM

Q: With `CC(=O)N[C@@H](CCCNC(=N)N)C(=O)N[C@@H](CC(=O)O)C(=O)N[C@@H](CCCNC(=N)N)C(=O)N[C@@H](CCCNC(=N)N)C(=O)N[C@@H](CCCNC(=N)N)C(=O)N[C@@H](CCCCN)C(=O)N[C@@H](CCCCN)C(=O)N[C@@H](CCCNC(=N)N)C(=O)N[C@H](C(N)=O)[C@@H](C)O` as the compound, how does the Ki read?
A: 33 nM

Q: How did the Ki turn out when `CC(=O)N[C@H](C(=O)N[C@@H](C)C(=O)N[C@@H](CCCNC(=N)N)C(=O)N[C@@H](CCCNC(=N)N)C(=O)N[C@@H](CCCNC(=N)N)C(=O)N[C@@H](CCCCN)C(=O)N[C@@H](CCCCN)C(=O)N[C@@H](CCCNC(=N)N)C(=O)N[C@H](C(N)=O)[C@@H](C)O)[C@@H](C)O` was run?
A: 10 nM

Q: `CC[C@H](NC(C)=O)C(=O)N[C@@H](C)C(=O)N[C@@H](CCCNC(=N)N)C(=O)N[C@H](C(=O)N[C@@H](CCCNC(=N)N)C(=O)N[C@@H](CCCCN)C(=O)N[C@@H](CCCCN)C(=O)N[C@@H](CCCNC(=N)N)C(=O)N[C@H](C(N)=O)[C@@H](C)O)[C@@H](C)CC` (Ac-[Abu]ARIRKKRT-NH2) was tested. Which Ki did it give?
A: 6 nM

Q: For `CC(=O)N[C@@H](CCCNC(=N)N)C(=O)N[C@@H](Cc1c[nH]cn1)C(=O)N[C@@H](CCCNC(=N)N)C(=O)N[C@@H](CCCNC(=N)N)C(=O)N[C@@H](CCCNC(=N)N)C(=O)N[C@@H](CCCCN)C(=O)N[C@@H](CCCCN)C(=O)N[C@@H](CCCNC(=N)N)C(=O)N[C@H](C(N)=O)[C@@H](C)O`, which Ki is on record?
A: 21 nM

Q: With `CC(=O)N[C@@H](CCCNC(=N)N)C(=O)N[C@@H](C)C(=O)N[C@@H](CCCNC(=N)N)C(=O)NC1(C(=O)N[C@@H](CCCNC(=N)N)C(=O)N[C@@H](CCCCN)C(=O)N[C@@H](CCCCN)C(=O)N[C@@H](CCCNC(=N)N)C(=O)N[C@H](C(N)=O)[C@@H](C)O)CCCC1` as the compound, how does the Ki read?
A: 50 nM

Q: `CC(=O)N[C@@H](CCCNC(=N)N)C(=O)N[C@@H](C)C(=O)N[C@@H](CC(=O)O)C(=O)N[C@@H](CCCNC(=N)N)C(=O)N[C@@H](CCCNC(=N)N)C(=O)N[C@@H](CCCCN)C(=O)N[C@@H](CCCCN)C(=O)N[C@@H](CCCNC(=N)N)C(=O)N[C@H](C(N)=O)[C@@H](C)O` was tested. Which Ki did it give?
A: 270 nM

Q: `CC(=O)N[C@@H](CCCNC(=N)N)C(=O)N[C@@H](Cc1c[nH]c2ccccc12)C(=O)N[C@@H](CCCNC(=N)N)C(=O)N[C@@H](CCCNC(=N)N)C(=O)N[C@@H](CCCNC(=N)N)C(=O)N[C@@H](CCCCN)C(=O)N[C@@H](CCCCN)C(=O)N[C@@H](CCCNC(=N)N)C(=O)N[C@H](C(N)=O)[C@@H](C)O` was tested. Which Ki did it give?
A: 29 nM

Q: Which Ki does the source give for `CC[C@H](NC(=O)[C@H](CCCNC(=N)N)NC(=O)[C@H](C)NC(=O)[C@H](CCCNC(=N)N)NC(C)=O)C(=O)N[C@@H](CCCNC(=N)N)C(=O)N[C@@H](CCCCN)C(=O)N[C@@H](CCCCN)C(=O)N[C@@H](CCCNC(=N)N)C(=O)N[C@H](C(N)=O)[C@@H](C)O` here?
A: 11 nM

Q: How did the Ki turn out when `CC[C@H](C)[C@H](NC(=O)[C@H](CCCNC(=N)N)NC(=O)[C@H](C)NC(=O)C(C)(C)NC(C)=O)C(=O)N[C@@H](CCCNC(=N)N)C(=O)N[C@@H](CCCCN)C(=O)N[C@@H](CCCCN)C(=O)N[C@@H](CCCNC(=N)N)C(=O)N[C@H](C(N)=O)[C@@H](C)O` (Ac-[Aib]ARIRKKRT-NH2) was run?
A: 13 nM

Q: For `CSCC[C@H](NC(=O)[C@H](C)NC(=O)[C@H](CCCNC(=N)N)NC(C)=O)C(=O)N[C@@H](CCCNC(=N)N)C(=O)N[C@@H](CCCNC(=N)N)C(=O)N[C@@H](CCCCN)C(=O)N[C@@H](CCCCN)C(=O)N[C@@H](CCCNC(=N)N)C(=O)N[C@H](C(N)=O)[C@@H](C)O`, which Ki is on record?
A: 31 nM

Q: How did the Ki turn out when `CC(=O)N[C@@H](CCCNC(=N)N)C(=O)N1CCC[C@H]1C(=O)N[C@@H](CCCNC(=N)N)C(=O)N[C@@H](CCCNC(=N)N)C(=O)N[C@@H](CCCNC(=N)N)C(=O)N[C@@H](CCCCN)C(=O)N[C@@H](CCCCN)C(=O)N[C@@H](CCCNC(=N)N)C(=O)N[C@H](C(N)=O)[C@@H](C)O` was run?
A: 17 nM

Q: `CC(=O)N[C@@H](C)C(=O)N[C@@H](Cc1c[nH]c2ccccc12)C(=O)N[C@@H](CCCNC(=N)N)C(=O)N[C@@H](CCCNC(=N)N)C(=O)N[C@@H](CCCNC(=N)N)C(=O)N[C@@H](CCCCN)C(=O)N[C@@H](CCCCN)C(=O)N[C@@H](CCCNC(=N)N)C(=O)N[C@H](C(N)=O)[C@@H](C)O` (Ac-AWRRRKKRT-NH2) was tested. Which Ki did it give?
A: 30 nM

Q: With `CSCC[C@H](NC(C)=O)C(=O)N[C@@H](C)C(=O)N[C@@H](CCCNC(=N)N)C(=O)N[C@@H](CCCNC(=N)N)C(=O)N[C@@H](CCCNC(=N)N)C(=O)N[C@@H](CCCCN)C(=O)N[C@@H](CCCCN)C(=O)N[C@@H](CCCNC(=N)N)C(=O)N[C@H](C(N)=O)[C@@H](C)O` as the compound, how does the Ki read?
A: 12 nM

Q: Which Ki does the source give for `CC(=O)N[C@@H](CCCNC(=N)N)C(=O)N[C@@H](C)C(=O)N[C@H](C(=O)N[C@@H](CCCNC(=N)N)C(=O)N[C@@H](CCCNC(=N)N)C(=O)N[C@@H](CCCCN)C(=O)N[C@@H](CCCCN)C(=O)N[C@@H](CCCNC(=N)N)C(=O)N[C@H](C(N)=O)[C@@H](C)O)[C@@H](C)O` here?
A: 28 nM

Q: Which Ki does the source give for `CC(=O)N[C@@H](CCCNC(=N)N)C(=O)N[C@@H](C)C(=O)N[C@@H](CCCNC(=N)N)C(=O)N[C@@H](Cc1c[nH]cn1)C(=O)N[C@@H](CCCNC(=N)N)C(=O)N[C@@H](CCCCN)C(=O)N[C@@H](CCCCN)C(=O)N[C@@H](CCCNC(=N)N)C(=O)N[C@H](C(N)=O)[C@@H](C)O` here?
A: 22 nM

Q: Which Ki does the source give for `CC[C@H](C)[C@H](NC(=O)[C@H](CCCNC(=N)N)NC(=O)[C@H](C)NC(=O)[C@H](CO)NC(C)=O)C(=O)N[C@@H](CCCNC(=N)N)C(=O)N[C@@H](CCCCN)C(=O)N[C@@H](CCCCN)C(=O)N[C@@H](CCCNC(=N)N)C(=O)N[C@H](C(N)=O)[C@@H](C)O` (Ac-SARIRKKRT-NH2) here?
A: 8 nM

Q: How did the Ki turn out when `CC(=O)N[C@@H](CCCNC(=N)N)C(=O)N[C@@H](C)C(=O)N[C@@H](CCCNC(=N)N)C(=O)N[C@H](C(=O)N[C@@H](CCCNC(=N)N)C(=O)N[C@@H](CCCCN)C(=O)N[C@@H](CCCCN)C(=O)N[C@@H](CCCNC(=N)N)C(=O)N[C@H](C(N)=O)[C@@H](C)O)C(C)(C)C` was run?
A: 16 nM

Q: `CC(=O)N[C@@H](CCCNC(=N)N)C(=O)N[C@@H](C)C(=O)N[C@@H](C)C(=O)N[C@@H](CCCNC(=N)N)C(=O)N[C@@H](CCCNC(=N)N)C(=O)N[C@@H](CCCCN)C(=O)N[C@@H](CCCCN)C(=O)N[C@@H](CCCNC(=N)N)C(=O)N[C@H](C(N)=O)[C@@H](C)O` was tested. Which Ki did it give?
A: 23 nM
